From paper PMC11152992 (Nature, 2024)

Columns and labels:
[1] = Mouse plasma protein binding; format: in vitro ADME; conditions: Mouse Plasma
[2] = tested on: locomotor activity (measure of 5-HT1A activation); assay: Open-field locomotion assay; format: in vivo, C57BL/6J mice; conditions: mice, s.c.
In short: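 Male C57BL/6J mice aged 10–15 weeks were habituated for 30 min, then pretreated with vehicle or WAY-100635 (1 or 2 mg kg⁻¹ s.c.). Test compound followed 15 min later, s.c. at 0.1–3 or 0.3–10 mg kg⁻¹. Mice were placed immediately in a clear arena lit at about 330 lux. Observers were blinded; total locomotion was recorded automatically over 30 min, n = 7–8 per group.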

[3] = molecular target: T1, 5-HT1A (Homo sapiens, UniProt P08908); assay: 5-HT1A-mediated Gi1 activation, BRET; format: cell-based
T1 sequence (P08908 1-422): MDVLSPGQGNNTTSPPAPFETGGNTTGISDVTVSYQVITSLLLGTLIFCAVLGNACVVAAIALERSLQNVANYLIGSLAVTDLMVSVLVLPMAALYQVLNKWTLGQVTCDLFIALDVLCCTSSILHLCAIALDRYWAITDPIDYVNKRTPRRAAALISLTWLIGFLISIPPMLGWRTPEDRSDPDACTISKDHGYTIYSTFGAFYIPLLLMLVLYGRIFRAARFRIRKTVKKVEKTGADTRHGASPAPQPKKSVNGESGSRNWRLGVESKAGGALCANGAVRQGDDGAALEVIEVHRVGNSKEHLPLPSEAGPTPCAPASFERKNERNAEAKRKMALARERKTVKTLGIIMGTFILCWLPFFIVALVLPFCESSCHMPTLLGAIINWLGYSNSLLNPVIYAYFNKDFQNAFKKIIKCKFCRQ

[4] = Human plasma protein binding; format: in vitro ADME; conditions: Human Plasma
[5] = tested on: chronic social defeat stress mice; assay: Social interaction; format: in vivo, C57BL/6J mice
In short: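 Male C57BL/6J mice, 8 weeks old, had 10 consecutive days of 10-min defeat by a new CD-1 aggressor each day, then were housed overnight across a partition; controls were pair-housed and handled daily. Drug or vehicle was given 1 h after the last defeat, with SI testing 24 h later. The interaction ratio was interaction-zone time, target vs no-target; corner time and no-target locomotion were also scored. Pooled from three experiments; two-way ANOVA; resilient (>1) vs susceptible (<1) compared by Fisher's exact test.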

[6] = molecular target: serotonin transporter (SERT) (Homo sapiens, UniProt P31645); assay: Serotonin transporter uptake inhibition; format: cell-based
Sequence of serotonin transporter (SERT) (P31645 whole entry, species assumed): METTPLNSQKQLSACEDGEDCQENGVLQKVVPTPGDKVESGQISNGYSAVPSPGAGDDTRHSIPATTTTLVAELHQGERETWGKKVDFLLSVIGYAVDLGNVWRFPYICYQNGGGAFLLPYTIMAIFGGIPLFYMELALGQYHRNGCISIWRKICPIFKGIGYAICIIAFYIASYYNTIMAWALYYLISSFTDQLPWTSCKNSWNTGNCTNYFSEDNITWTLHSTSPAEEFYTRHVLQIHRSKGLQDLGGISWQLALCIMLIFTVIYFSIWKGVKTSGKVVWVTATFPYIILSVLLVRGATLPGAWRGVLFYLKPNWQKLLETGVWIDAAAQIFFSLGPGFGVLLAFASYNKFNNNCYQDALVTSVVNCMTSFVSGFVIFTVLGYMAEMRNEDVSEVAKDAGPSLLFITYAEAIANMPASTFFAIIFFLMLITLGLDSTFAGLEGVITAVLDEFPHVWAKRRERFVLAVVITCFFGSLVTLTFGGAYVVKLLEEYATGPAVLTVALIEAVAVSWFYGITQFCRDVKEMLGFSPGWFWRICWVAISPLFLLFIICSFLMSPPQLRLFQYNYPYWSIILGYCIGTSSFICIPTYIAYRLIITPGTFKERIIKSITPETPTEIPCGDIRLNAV

[7] = tested on: chronic social defeat stress mice; assay: Sucrose preference test after chronic social defeat stress; format: in vivo, C57BL/6J mice; conditions: 1 mg kg^-1 s.c., 1% sucrose two-bottle choice
In short: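 Chronic social defeat was 10 days of 10-min bouts by CD-1 aggressors in male C57BL/6J mice. On day 10, stressed mice were housed singly and habituated to two water bottles, then given a two-bottle choice between water and 1% sucrose. Data were pooled from two independent experiments.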

[8] = molecular target: 5-HT2A (Homo sapiens, UniProt P28223); assay: 5-HT2A-mediated Gq activation, BRET; format: cell-based; conditions: read-out: Gq BRET EC50; 5-HT2A-mediated Gq activation
Sequence of 5-HT2A (P28223 whole entry): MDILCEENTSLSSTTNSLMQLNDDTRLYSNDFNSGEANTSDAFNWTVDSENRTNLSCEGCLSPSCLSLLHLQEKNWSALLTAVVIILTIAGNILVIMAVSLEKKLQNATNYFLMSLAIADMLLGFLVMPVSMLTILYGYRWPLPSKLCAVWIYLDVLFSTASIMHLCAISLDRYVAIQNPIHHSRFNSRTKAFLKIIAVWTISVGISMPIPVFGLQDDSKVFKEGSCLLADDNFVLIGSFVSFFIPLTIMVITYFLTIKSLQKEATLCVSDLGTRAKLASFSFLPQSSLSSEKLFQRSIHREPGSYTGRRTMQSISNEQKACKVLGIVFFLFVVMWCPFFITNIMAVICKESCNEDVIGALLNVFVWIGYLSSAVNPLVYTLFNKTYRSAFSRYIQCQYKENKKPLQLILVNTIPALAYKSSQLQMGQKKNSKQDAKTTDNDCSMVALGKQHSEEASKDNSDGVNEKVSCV

[9] = tested on: head-twitch response (measure of 5-HT2A activation); assay: Head-twitch response; format: in vivo, C57BL/6J mice; conditions: mice, doses up to 3 mg kg^-1, in the presence or absence of WAY-100635
[10] = tested on: all other G protein-coupled 5-HT receptors; assay: Off-target activity at 5-HT receptors; format: cell-based, human; conditions: compared with activity at 5-HT1A
[11] = tested on: other neurotransmitter transporters (OCT1, OCT2, PMAT); assay: OCT1, OCT2 and PMAT uptake inhibition; format: cell-based
[12] = Mouse brain tissue binding; format: in vitro ADME
[13] = Pharmacokinetics in plasma and brain after s.c. administration; format: in vivo, C57BL/6 male mice; conditions: mice; for AUClast / Cmax: 1 mg/kg SC
In short: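 Male C57BL/6 mice (27; 3 per time point) received a subcutaneous solution formulation. Retro-orbital blood (~60 μl) was taken under light isoflurane at 0.083–12 h. Plasma and brain levels were measured by LC–MS/MS with non-compartmental analysis: Cmax and Tmax as observed, AUClast by linear trapezoidal rule, Kp calculated. For plasma protein binding, compound was spiked at 5 μM final into mouse plasma and dialysed 4 h at 37 °C.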

## COc1ccc2[nH]cc(CCN3CCCC3)c2c1F [4-F,5-MeO-PyrT, 4-fluoro, 5-methoxypyrrolidinyl-tryptamine]
[1]
  % Bound Mean: 37.36%
  % Recovery: 84.7%
  % Unbound: 62.64%
  fu: 0.626
[1]; 37 °C
  % Compound remaining at 4 h: 105.6%
[1]; replicate 1, 4 h at 37 °C
  % Bound R1: 32.04%
[2]
  locomotor activity in the open-field test (in words): dose-dependent locomotor suppression
  lowest dose that produced suppression of locomotion: 0.03 mg/kg
[3]; 5-HT1A-mediated activation of Gi1, BRET
  maximum drug effect (Emax): 102.8 % of 5-HT
[3]; Gi BRET at 5-HT1A versus Gq BRET at 5-HT2A
  selectivity for 5-HT1A > 5-HT2A: greater than 800 fold
[3]; read-out: Gi BRET EC50, 5-HT1A-mediated Gi1 activation, HEK293-T cells
  EC50: 0.37 nM
[4]
  % Bound Mean: 26.01%
  % Recovery: 81.8%
  % Unbound: 73.99%
  fu: 0.740
[4]; 37 °C
  % Compound remaining at 4 h: 97.9%
[4]; replicate 1, 4 h at 37 °C
  % Bound R1: 22.19%
[5]; 1 mg kg^-1 s.c. 1 h after last defeat, SI test 24 h later
  social avoidance phenotype (decreased interaction ratio) in stress-exposed mice: rescued
[5]; 1 mg kg^-1 s.c., non-stressed mice
  interaction ratio in control mice, drug versus vehicle: did not show any distinguishable differences in IR
[5]; drug-treated stressed mice
  increased time in the corners of the arena in defeated mice: no longer observed
[5]; drug-treated versus vehicle-treated stressed mice
  number of resilient mice (SI ratio > 1): increased the number of resilient mice
[6]
  activity at the serotonin transporter (in words): substantially reduced activity
[7]
  sucrose preference in stressed mice relative to vehicle-treated animals: significantly increased sucrose preference
[8]
  EC50: 300 nM
[9]
  HTR (in words): did not produce notable HTR
[10]
  activity at other 5-HT receptors (in words): substantially reduced activity
[11]
  activity at other neurotransmitter transporters (in words): substantially reduced activity
[12]
  % Bound Mean: 82.5%
  % Recovery: 88%
  % Unbound: 17.5%
  brain tissue binding: 82.5%
  fu: 0.175
[12]; 37 °C
  % Compound remaining at 4 h: 96%
[12]; replicate 1, 4 h at 37 °C
  % Bound R1: 84.3%
[13]; Brain
  AUClast: 128.34 ng·h/mL
  Cmax: 143.35 ng/mL
[13]; Plasma
  AUClast: 26.40 ng·h/mL
  Cmax: 44.02 ng/mL
[13]; 1 mg kg^-1 s.c.
  time within which compound was largely cleared: ≤ 2 h
  total brain-to-plasma ratio: 3.3
  unbound brain-to-plasma ratio: 0.91
[13]; 1 mg kg^-1 s.c., following drug administration
  time of peak brain penetration: 30 min
[13]; s.c. dose of 1 mg kg^-1, at 82.5% brain tissue binding
  estimated free drug concentration in the brain at Tmax: about 100 nM
